AI-2 QS mod: modulates the Vibrio harveyi AI-2 quorum sensing system; Vibrio harveyi JMH597 AI-2 luminescence/OD600 ratio, 9 h; active compounds read low; strain lacks LuxN and CqsS sensors; 0 = neutral-control median; activity change, % at 7.5 µM; actives 0.4% (n = 300,000); AID 2094; in the data active means activity change below about -75%, passing the limit was not always enough;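 further: luminescence divided by OD600 gain over 9 h not by final OD600 alone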
MC4R ag barr: agonists of human melanocortin 4 receptor (MC4R) beta-arrestin; P32245; U2OS MC4R beta-arrestin complementation, luminescence; percent of melanotan II response, DMSO zero; activation, % at 8.9 µM; actives 0.98% (n = 360,000);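 active means activation above a per-plate cutoff, the mean activation of sample wells on that plate plus 3 SD, cut at about 8% in these data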
MC4R antagonist: human MC4R antagonism in cAMP assay. inhibition, % at 6.5 µM. MC4R-expressing cells, MTII-stimulated cAMP, LANCE TR-FRET. P32245. actives 0.48% (n = 360,000);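 active means inhibition above its plate's cutoff, the mean of tested wells on that plate plus 3 SD, cut at about 29% in these data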;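 further: 0% = Melanotan II alone and 100% = Melanotan II plus saturating MCL0020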
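Assay system: U2OS-MC4R stable cell line; Also added: Melanotan II; Technique: Eu-cAMP/anti-cAMP TR-FRET, emission 671 nm; Times: 30-min compound, 1-h challenge, 1-h detection, room temperature.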
NTR1 ag: activates human neurotensin receptor 1. P30989. activation, % at 20 µM. actives 0.17% (n = 330,000). NTR1-U2OS beta-arrestin-GFP spot imaging, agonist mode;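 active means activation at or above 40% of the spot to cytoplasm intensity ratio, with at least 20 cells analyzed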;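 further: 0% = DMSO without peptide and 100% = 100 nM NTR1 peptide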
Target sequence (P30989 whole entry, looked up): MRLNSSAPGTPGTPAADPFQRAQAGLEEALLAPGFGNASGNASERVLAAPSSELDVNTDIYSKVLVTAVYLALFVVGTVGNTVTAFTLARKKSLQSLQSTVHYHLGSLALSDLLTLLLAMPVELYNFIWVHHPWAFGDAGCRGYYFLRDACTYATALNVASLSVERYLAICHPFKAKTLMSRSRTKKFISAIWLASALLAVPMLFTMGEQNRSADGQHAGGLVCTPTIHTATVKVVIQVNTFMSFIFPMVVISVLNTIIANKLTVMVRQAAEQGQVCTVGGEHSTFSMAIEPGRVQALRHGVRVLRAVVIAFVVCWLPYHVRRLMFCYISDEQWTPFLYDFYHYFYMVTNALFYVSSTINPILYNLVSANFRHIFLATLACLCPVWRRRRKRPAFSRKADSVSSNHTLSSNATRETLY
MC4R barr ag: human MC4R beta-arrestin agonism confirmation; shares compounds with MC4R ag barr; U2OS MC4R beta-arrestin recruitment, luminescence; scaled DMSO 0%, Melanotan II 100%; activation, % at 8.9 µM; actives 31% (n = 2,400); AID 602192;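 active means mean activation across replicates above the hit cutoff set in the earlier primary screen, cut at about 8% in these data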
MOR-DOR barr ag: OPRM1-OPRD1 heterodimer agonism counter-screen | shares compounds with MC4R ag barr | U2OS PathHunter beta-arrestin, beta-gal luminescence; percent of deltorphin B response, DMSO zero | activation, % at 9.2 µM | actives 5.8% (n = 2,400);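 active means mean activation across replicates exceeds the hit threshold derived in the earlier primary screen, cut at about 18% in these data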;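 further: 100% = deltorphin B at 0.9 µM final and 0% = DMSO alone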
The depositor's hits bear a star; . = no result shown. An excerpt weighted towards active compounds, which were near 1.8% of everything screened.

SMILES | AI-2 QS mod | MC4R ag barr | MC4R antagonist | NTR1 ag | MC4R barr ag | MOR-DOR barr ag
CC(=O)c1cccc(NC(=S)NC(=O)c2ccc(C)cc2Cl)c1 | 17 | -2 | 0 | 0 | . | .
CCN(CC)S(=O)(=O)c1cc(NC(=O)c2ccc3c(c2)NC(=O)C(C)S3)ccc1C (stereo not given) | . | 1 | 11 | 8 | . | .
Clc1ccc(CSc2nnc(-c3ccncc3)o2)cc1 | -70 | -1 | 5 | 6 | . | .
O=C(Nc1ccc(OC(F)(F)C(F)F)c(NC(=O)c2cccc(F)c2)c1)c1cccc(F)c1 | 2 | 21* | 14 | 1 | 7 | 4
COCCn1c(=O)[nH]c2cc(C(=O)Nc3ccc(OC)c(Cl)c3)ccc2c1=O | 10 | -1 | 5 | 0 | . | .
COc1ccc(Cn2c(C)c(C)c(C#N)c2NC(=O)Nc2ccc(Cl)cc2)cc1 | -11 | 13* | 12 | -1 | 1 | 5
O=Cc1c(SCCO)nc2ccccn2c1=O | 23 | -1 | -1 | 1 | . | .
COc1cc(OC)cc(-c2c(-c3cccs3)c3cc(-c4ccc(C(N)=O)cc4)ccc3n2C)c1 | . | 16* | 14 | 11 | 11* | 4
CC1(NC(=O)Cc2csc(-c3cccc(Cl)c3)n2)CCS(=O)(=O)C1 (stereo not given) | . | -1 | 20 | 4 | . | .
O=C(Nc1ccc(-c2nnc(-c3ccco3)o2)cc1)C(c1ccccc1)c1ccccc1 | 8 | 23* | 13 | 2 | 4 | 7
COc1ccc(Cc2nc3ccc(C(=O)NC4CCOC4)cc3o2)cc1 (stereo not given) | 2 | -1 | 0 | -1 | . | .
O=C(NCC1CCCN1S(=O)(=O)c1cccs1)c1cccc([N+](=O)[O-])c1 (stereo not given) | 17 | -2 | 13 | 0 | . | .
NC(=O)CC(NC(=O)Cc1ccc(Br)cc1)c1ccc(NC2CCCCCCC2)c([N+](=O)[O-])c1 (stereo not given) | . | 11* | 8 | . | 6 | 1
O=C(COC(=O)c1cc(Br)ccc1O)Nc1ccc2c(c1)OCO2 | . | 10* | 2 | 2 | 1 | 3
CCCCc1ccc(NS(=O)(=O)c2cccs2)cc1 | -21 | 17* | 15 | 7 | 8.5* | 7
CCC(=O)N(Cc1ccco1)c1nc(-c2cc(OC)ccc2OC)cs1 | 13 | 9.7* | -3 | 8 | 9.1* | 5
CC(=O)N1CCN(S(=O)(=O)c2cccc(C(=O)N3CCN(S(=O)(=O)c4c(C)c(C)cc(C)c4C)CC3)c2)CC1 | . | -1 | 6 | . | . | .
CCOCC(=O)Nc1c(C(=O)Nc2ccc(OC)cc2OC)oc2ccccc12 | 22 | 13* | 3 | 11 | 9.9* | 6
CCCCCCCCCCCCCCCC[n+]1cccc2ccccc21 | . | 18* | -8 | 1 | 34* | 23*
O=C(Cn1cnc2ccccc2c1=O)Nc1ccc2c(c1)OCO2 | -71 | -2 | 12 | -1 | . | .
CCCCOC(=O)Oc1ccc2c(=O)c(Oc3cc(C)cc(C)c3)coc2c1 | 15 | 2 | -1 | 8 | . | .
Cc1ccccc1Cn1ccc(NC(=O)c2cc3nc(-c4ccco4)cc(C(F)(F)F)n3n2)n1 | 16 | 15* | 11 | 9 | -1 | 5
C=CCC[C@H](Cc1ccc(F)cc1)C(=O)OC[C@H](Cc1c[nH]c2ccccc12)NC(=O)[C@H](CC=C)CC(=O)N[C@H](CO)Cc1ccccc1 | . | 11* | 19 | 2 | 2 | 5
Cc1ccc2c(Cl)cc(Cl)c(OCC(=O)NC(=O)NCc3ccco3)c2n1 | -2 | 11* | 12 | -1 | 2 | 3
CSCCC(NC(=O)OCc1ccccc1)C(=O)NCc1cccnc1 (stereo not given) | 9 | -2 | 10 | 1 | . | .
SMILES | AI-2 QS mod | MC4R ag barr | MC4R antagonist | NTR1 ag | MC4R barr ag | MOR-DOR barr ag
COCCNC(=S)N/N=C/c1ccc(-c2ccc([N+](=O)[O-])cc2)o1 | 31 | 11* | -5 | 35 | 0 | 6
CC(=O)COc1cc2c(-c3cc4ccccc4o3)cc(=O)oc2cc1C | 2 | 26* | -9 | 14 | 1 | 1
O=C(CN1C(=O)NC2(CCCC2)C1=O)N1CCN(Cc2ccccc2)CC1 | 20 | -1 | -4 | 0 | . | .
O=C(CSc1nc2c(sc3ccccc32)c(=O)n1Cc1ccco1)NCC1CCCO1 (stereo not given) | 11 | 22* | 10 | 18 | 0 | 1
C/C=C/C(=O)Nc1nnc(-c2ccccc2C)s1 | 19 | 19* | 19 | 4 | 1 | 6
Cc1ccc(C(=O)NC(=S)Nc2ccc(NC(=O)c3cccc(Cl)c3)cc2)cc1 | 7 | 12* | 5 | 15 | 13* | 8
Cc1sc2nc(C)n(/N=C/c3ccccc3O)c(=O)c2c1C | 6 | 13* | 5 | 3 | 3 | 3
CCOc1ccc(C(=O)Nc2cccc([N+](=O)[O-])c2)cc1Br | 17 | 15* | -10 | 3 | 4 | 8
COc1ccc(NS(=O)(=O)c2cccc(C(=O)NNC(=O)CN3C(=O)NC(C)(C)C3=O)c2)cc1 | 5 | -2 | 9 | 1 | . | .
COC(=O)c1cccc(Nc2nc(-c3cccnc3)nc3ccccc23)c1 | 24 | -1 | 9 | 2 | . | .
COc1ccc(OC)c(N(CC(=O)N2CCCC2)S(C)(=O)=O)c1 | -5 | 0 | 14 | 1 | . | .
Cc1cccnc1C(NC(=O)C1CCN(CCOc2ccc(Cl)cc2Cl)CC1)c1ccc(Cl)cc1 (stereo not given) | . | 34* | 3 | . | 17* | 8
CCOc1ccc(-c2cc(C(=O)Nc3cccc(C(F)(F)F)c3)[nH]n2)c(C)c1 | . | 11* | 4 | . | 6 | 5
NC(=NCc1ccco1)NC(=O)c1ccc(Cl)cc1 | 8 | 1 | -2 | 0 | . | .
COc1ccc(-c2nn(-c3ccccc3)cc2/C=C/C(=O)OCC(=O)Nc2ccc(C#N)cc2)cc1 | 13 | 10* | 3 | 9 | -1 | 4
CN1C(=S)N(c2ccccc2)C(=O)/C1=C/c1cccs1 | 5 | 17* | -4 | 12 | 8 | 2
Cc1cc(=S)nc(-c2ccccn2)[nH]1 | 4 | 1 | 0 | 2 | . | .
Cn1c(CNC(=O)c2ccc(Cl)c(Cl)c2)nnc1SCC(=O)Nc1sc2c(c1C#N)CCCC2 | 21 | 11* | 5 | 12 | 11* | 3
O=C(CO/N=C/c1ccccc1OC(F)F)N1CCc2ccccc21 | 7 | 11* | 24 | 0 | -2 | 10
CCOc1ccccc1N1CCN(C(=O)NCc2ccc(Cl)cc2)CC1 | 11 | -1 | 5 | 0 | . | .
